Measured values from different studies.
Lines come from different studies, so protocols differ.
JAK1 JH1: Tyrosine-protein kinase JAK1, JH1 (JAK1, Homo sapiens, UniProt P23458)
JAK1 JH2: Tyrosine-protein kinase JAK1, JH2 (JAK1, Homo sapiens, UniProt P23458)
JAK1: Tyrosine-protein kinase JAK1 (JAK1, Homo sapiens, UniProt P23458)

COc1ncc2cc3ccccc3nc2c1C#N  remaining binding (JAK1 JH1; cell-free assay; competition with immobilised ligand; 5 µM): 93%
O=C(Nc1c[nH]nc1C(=O)NC1CCNCC1)c1cc(F)cc(F)c1  remaining binding (JAK1 JH2; binding; competition with immobilised ligand; 1 µM): 82%
O=C(NCCCN1CCOCC1)c1ccc(Nc2nccc(-c3cc4ccccc4s3)n2)cc1  remaining binding (JAK1 JH1; binding; competition with immobilised ligand; 1 µM): 39%
COc1cnc(Nc2cccc(S(N)(=O)=O)c2)nc1N1CCN(c2ccccc2)CC1  remaining binding (JAK1 JH2; binding; competition with immobilised ligand; 1 µM): 28%
CN(C)c1ncc(F)c(-c2cnn3ncccc23)n1  remaining binding (JAK1; binding; 1 µM): 89%
Cc1nc(C2CCN(C(=O)c3ccc(OC(F)(F)F)cc3N)CC2)c2ncc(N3CCN(C)CC3)cc2n1  remaining binding (JAK1 JH1; cell-free assay; competition with immobilised ligand; 1 µM): 95%
CNC(=O)[C@@H]1CC[C@@H](n2c(-c3ccc4cnccc4c3)nc3ccc(C(=O)NCc4cccc(C(N)=O)c4)cc32)C1  remaining binding (JAK1 JH1; binding; competition with immobilised ligand; 1 µM): 88%
Nc1cnc(N2CCc3cc(S(=O)(=O)Nc4c(F)cc(Cl)cc4F)cc(N4CCCC4=O)c32)nc1  remaining binding (JAK1 JH1; cell-free assay; competition with immobilised ligand; 1 µM): 100%
Cc1cnc(Nc2ccc(C(=O)N3CCC(N4CCCC4)CC3)cc2)nc1-c1cc2ccccc2s1  remaining binding (JAK1 JH1; binding; competition with immobilised ligand; 1 µM): 0%
FC(F)(F)Oc1cccc(-c2cnc3ccc(-c4ccncc4)nn23)c1  remaining binding (JAK1 JH1; cell-free assay; competition with immobilised ligand; 5 µM): 100%
CS(=O)(=O)N1CCCC(NC(=O)[C@H](CCC2CCCCC2)NC(=O)c2ccc(CNC(=O)c3cnc4ccccn34)cc2)C1 (stereo partly drawn)  remaining binding (JAK1 JH2; cell-free assay; competition with immobilised ligand; 0.1 µM): 100%
N[C@@H]1CCN(c2nccc(-c3cnn4ncccc34)n2)C1  remaining binding (JAK1 JH1; cell-free assay; competition with immobilised ligand; 1 µM): 100%
O=C(NCCCN1CCOCC1)c1ccc(Nc2ncc(Cl)c(-c3ccc(Cl)s3)n2)cc1  remaining binding (JAK1 JH2; binding; competition with immobilised ligand; 1 µM): 46%
C[C@@H]1CN(c2cc(-c3n[nH]c4ccc(OC5(C)CC5)cc34)ncn2)C[C@H](C)O1  remaining binding (JAK1 JH2; cell-free assay; competition with immobilised ligand; 0.1 µM): 79%
Cc1cnn2ncc(-c3ccnc(N(C)C)n3)c2c1  remaining binding (JAK1 JH1; cell-free assay; competition with immobilised ligand; 1 µM): 98%
O=C(c1ccc(Nc2ncc(Cl)c(-c3cc4ccccc4s3)n2)cc1)N1CCC(N2CCCC2)CC1  remaining binding (JAK1 JH1; binding; competition with immobilised ligand; 1 µM): 9.3%
C[C@@H]1CCN(c2nccc(-c3cnn4ncccc34)n2)C1  remaining binding (JAK1; binding; 1 µM): 62%
CC1=C(C#N)[C@@H](c2ccc3[nH]nc(C)c3c2)C(C#N)=C(c2ccc(Cl)cc2)N1  remaining binding (JAK1 JH1; cell-free assay; competition with immobilised ligand; 1 µM): 100%
O=C(NCC1CCOCC1)c1n[nH]cc1NC(=O)c1c(F)cccc1F  remaining binding (JAK1 JH2; binding; competition with immobilised ligand; 1 µM): 90%
O=C(c1ccc(Nc2nccc(-c3cc4ccccc4s3)n2)cc1)N1CCC(N2CCCC2)CC1  remaining binding (JAK1 JH2; binding; competition with immobilised ligand; 1 µM): 3.6%
COc1cnc(Nc2cccc(S(N)(=O)=O)c2)nc1N1CCN(c2ccccc2)C(=O)C1  remaining binding (JAK1 JH1; binding; competition with immobilised ligand; 1 µM): 85%
O=C(c1ccc(Nc2ncc(Cl)c(-c3ccc(Cl)s3)n2)cc1)N1CCC(N2CCCC2)CC1  remaining binding (JAK1 JH1; binding; competition with immobilised ligand; 1 µM): 8.6%
F[C@@H]1CCN(c2nccc(-c3cnn4ncccc34)n2)C1  remaining binding (JAK1 JH1; cell-free assay; competition with immobilised ligand; 1 µM): 100%
CN1CCN(c2ccc(Nc3nccc(-c4ccccc4)n3)cc2C(F)(F)F)CC1  remaining binding (JAK1; binding; 10 µM): 0.45%
CO[C@H]1CC[C@H](CNc2ccc(S(=O)(=O)NC(=O)c3ccc(N4CCN(CC5=C(c6ccc(Cl)cc6)CC(C)(C)CC5)CC4)cc3Oc3cnc4[nH]ccc4c3)cc2[N+](=O)[O-])CC1  remaining binding (JAK1 JH2; cell-free assay; competition with immobilised ligand; 1 µM): 100%
Nc1ncc2c(n1)-c1c([nH]c3ccc(C#CC4CC4)cc13)CCCC2  remaining binding (JAK1 JH2; binding; competition with immobilised ligand; 1 µM): 97%
CCS(=O)(=O)c1cc2cc(C[C@](O)(CC(C)(C)c3ccc(F)cc3C(N)=O)C(F)(F)F)[nH]c2cn1  remaining binding (JAK1 JH2; cell-free assay; competition with immobilised ligand; 1 µM): 95%
CN(C)c1nccc(-c2cnn3ncccc23)n1  remaining binding (JAK1 JH1; cell-free assay; competition with immobilised ligand; 1 µM): 69%
O=C(O)[C@@H]1[C@@H](Cn2nnc3ccccc3c2=O)CC[C@H]1C(=O)c1ccc(OCCC2CCOCC2)cc1  remaining binding (JAK1 JH2; cell-free assay; competition with immobilised ligand; 1 µM): 100%
c1cnn2ncc(-c3ccnc(N4CCC45COC5)n3)c2c1  remaining binding (JAK1; binding; 1 µM): 67%
c1cncc(-c2cccc(Nc3nccc(NC4CCCCC4)n3)c2)c1  remaining binding (JAK1 JH1; binding; competition with immobilised ligand; 10 µM): 14%
CN(C)c1nccc(-c2cnc3ncccn23)n1  remaining binding (JAK1; binding; 1 µM): 67%
CCN1CCN(Cc2ccc(C(=O)Nc3ccc(C)c(Oc4ccc5c(c4)CC(=O)N5)c3)cc2C(F)(F)F)CC1  remaining binding (JAK1 JH1; binding; competition with immobilised ligand; 1 µM): 76%
